KCNQ1 inh: inhibitors of human KCNQ1 potassium channel; P51787; B-score at 10 µM; hit rate 1.3% among 310,000; AID 2642; CHO-K1 KCNQ1, FluxOR thallium flux fluorescence; hits give high values;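 active means compounds whose thallium flux B-score, printed positive for inhibition, exceeds three library SD while starting fluorescence stays within three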;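 further: channel opened by potassium depolarization with thallium stimulus after 20 min compound exposure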
Target sequence (P51787 whole entry, looked up): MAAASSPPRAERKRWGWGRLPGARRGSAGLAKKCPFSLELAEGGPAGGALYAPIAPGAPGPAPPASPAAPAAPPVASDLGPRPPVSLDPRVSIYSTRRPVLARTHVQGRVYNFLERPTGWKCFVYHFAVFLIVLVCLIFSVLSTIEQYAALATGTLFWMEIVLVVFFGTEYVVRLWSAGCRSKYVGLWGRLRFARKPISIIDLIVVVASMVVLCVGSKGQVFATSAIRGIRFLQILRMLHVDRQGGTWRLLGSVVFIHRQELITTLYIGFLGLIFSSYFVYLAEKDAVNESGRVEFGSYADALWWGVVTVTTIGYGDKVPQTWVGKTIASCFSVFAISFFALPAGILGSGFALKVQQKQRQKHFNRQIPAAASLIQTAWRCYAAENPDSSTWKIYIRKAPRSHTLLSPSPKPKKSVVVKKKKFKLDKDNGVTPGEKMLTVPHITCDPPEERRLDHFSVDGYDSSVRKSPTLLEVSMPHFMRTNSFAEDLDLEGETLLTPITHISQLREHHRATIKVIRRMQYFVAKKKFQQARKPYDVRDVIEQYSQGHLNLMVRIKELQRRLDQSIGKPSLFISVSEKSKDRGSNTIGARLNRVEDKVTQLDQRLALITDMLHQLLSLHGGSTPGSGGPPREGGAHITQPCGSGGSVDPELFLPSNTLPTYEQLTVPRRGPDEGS
KCNK9 inh: inhibitors of human KCNK9 two-pore domain potassium channel | Q9NPC2 | HEK293 KCNK9, FluxOR thallium flux fluorescence; hits give low values | B-score at 10 µM | hit rate 1.2% among 310,000;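 active means ratio B-score over 3 SD below the library mean, with starting fluorescence within 5 SD of its mean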;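 further: negative B-score means less thallium flux so channel inhibition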
hERG rescue: compounds protecting human hERG from proarrhythmic drug block; Q12809; CHO-hERG, FluxOR thallium flux, dofetilide IC70 present; activation (rescue from dofetilide block), less the hit threshold, % at 10 µM; hit rate 0.51% among 310,000; AID 1511;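 active means activation above the mean of controls blocked by dofetilide plus 5 SD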;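 further: thallium influx through hERG after potassium depolarization seen as dye fluorescence rise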
KCNK3 inh: human KCNK3 channel inhibition, primary screen; CHO-KCNK3 thallium flux, FluxOR fluorescence; hits give low values; B-score at 10 µM; hit rate 0.84% among 340,000; AID 602410;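 active means B-score under library mean minus 4 SD, starting fluorescence ratio at most library mean plus 5 SD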;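 further: more negative B-score means stronger inhibition of thallium flux through KCNK3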
KCNQ1 pot: human KCNQ1 channel potentiation or activation. P51787. CHO-K1 KCNQ1, thallium flux FluxOR fluorescence; hits give high values. B-score at 10 µM. hit rate 0.35% among 310,000;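 active means fluorescence ratio B-score, a plate-corrected score, at least three library SD, with initial intensity B-score within 5 SD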
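System: CHO-K1 cells stably expressing KCNQ1 / Medium: assay buffer for compound exposure, DMSO matched across wells / Reagent: thallium- and potassium-containing depolarizing buffer / Compound: one concentration, matched DMSO / Incubation: 20 min compound pretreatment at room temperature / Measured by: kinetic FluxOR fluorescence, 10 s baseline plus 110 s post-stimulus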
A number is an active result; – = inactive; · = not tested or not shown. Most compounds without a hit are left out; they make up all but 3.1% or so of the library.

SMILES	KCNQ1 inh	KCNK9 inh	hERG rescue	KCNK3 inh	KCNQ1 pot
CCOC(=O)N1CCN(Cc2cc(=O)oc3ccc4ccccc4c23)CC1	–	–	–	–	–
O=c1[nH]cc(N=Cc2cc(Cl)cc(Cl)c2O)c(=O)[nH]1	–	–	–	–	18
COc1ccc(C2N=C(c3ccccc3)C(C)(C)N2O)cc1 (stereo unspecified)	–	–	5.9	–	–
COc1ccc2[nH]c3c(c2c1)CCN1C(=O)C(CC(=O)NCCCN(C)C)C[C@H](C(=O)N2CCCCC2)[C@@]31C (stereo partly specified)	·	·	·	–	·
COc1ccc(NC(=O)CN(C)CC(=O)N2CCCCCC2)cc1	·	·	·	–	·
COc1ccc(-c2cn3cc(C(=O)NN)ccc3n2)cc1	–	–	5.2	–	–
O=C(Nn1c(C2CCCCC2)nc2ccccc2c1=O)c1ccc(Cl)c([N+](=O)[O-])c1	9	–	–	–	–
O=C(COC(=O)c1cc(S(=O)(=O)N2CCOCC2)ccc1Cl)Nc1ccc2c(c1)OCO2	–	–	–	–	–
CCOC(=O)/C(C(N)=NCC(C)C)=C(/O)c1ccccc1	–	–	–	–	–
S=c1nc(SCc2ccccc2)[nH]c2ccccc12	–	–	74	–	54
Cc1ccc(C)c(S(=O)(=O)C(C#N)c2nc3ccccc3nc2N2CCCC2)c1 (stereo unspecified)	–	-8.1	–	–	–
CCC(C)n1cnc2c(c1=O)c1nc3ccccc3nc1n2Cc1ccc2c(c1)OCO2 (stereo unspecified)	7	-7.17	–	·	–
CCC(C)n1c(=S)[nH]c2ccccc2c1=O (stereo unspecified)	–	–	14	–	14
COc1ccc(C2C(C(C)=O)=C(O)C(=O)N2c2ccc(F)cc2)cc1 (stereo unspecified)	–	–	–	–	–
CCOc1cc(C)cc2oc(=O)cc(-c3ccccc3)c12	–	-7	–	–	–
CCOc1ccc(NC(=O)CN(C)C(=O)CCCn2c(=O)oc3ccccc32)cc1OCC	–	–	–	–	–
Cc1ccc(Oc2ccccc2/C=C2\SC(=O)N(C)C2=O)cc1	6	–	–	–	–
COc1cccc(OCC(=O)Nc2cc(Cl)ccc2Oc2ccccc2)c1	–	–	–	–	–
O=C(NC(=S)NCc1ccccc1)c1ccc(Br)o1	–	–	39	–	59
CN(C(=O)NC1CC(=O)N(c2ccc3c(c2)OCCO3)C1)c1ccccc1 (stereo unspecified)	–	–	–	–	–
O=C(Nc1ccc2[nH]ccc2c1)c1ccccc1	–	–	–	–	–
O=C(NC(=S)Nc1ccccc1N1CCCCC1)c1cccs1	–	–	7.5	–	12
Cc1ccc(OCC(=O)NNC(=S)NC(=O)c2cccs2)c(C)c1	–	–	–	–	34
Cc1nc(-c2nc(-c3c(C(=O)NNC(=O)c4ccc(Cl)cc4)noc3C)cs2)cs1	–	–	–	–	17
O=C(CSc1nc2ccc([N+](=O)[O-])cc2[nH]1)NC1CCCCC1	–	–	–	–	–
SMILES	KCNQ1 inh	KCNK9 inh	hERG rescue	KCNK3 inh	KCNQ1 pot
CC1CCCN(C(=O)CCCn2c(=S)[nH]c3ccccc3c2=O)C1 (stereo unspecified)	–	–	–	–	–
CCc1noc(C)c1C(=O)OCC(=O)c1ccc(NC(C)=O)cc1F	·	·	·	–	·
COC(=O)CN1C(=O)[C@H]2[C@@H](c3ccc(C)o3)N3C(=O)CN(CC4CC4)C(=O)[C@@]3(Cc3ccccc3)[C@H]2C1=O	–	–	–	–	–
CC(C)C(=O)Nc1ccc(NC(=O)CCc2ccccc2)cn1	–	–	9.1	–	–
COc1ccc(Cl)cc1NC(=O)c1noc(C)c1[N+](=O)[O-]	–	–	–	–	–
CC(C)c1ccccc1-n1c(SCC(=O)N2CCc3ccccc3C2)nc2ccccc2c1=O	9	–	–	–	–
C=CCN(C(=O)C1CSC2(C)CCC(=O)N12)c1nc(-c2ccccc2)cs1 (stereo unspecified)	6	–	–	–	–
CCOP(=O)(Nc1cccc2oc(=O)c3ccccc3c12)OCC	·	·	·	–	·
CCCN(CC(=O)Nc1ccccc1C)C(=O)Cc1n[nH]c(=O)c2ccccc12	·	·	·	–	·
CC(=O)Nc1ccc(OS(=O)(=O)c2ccc(C(C)(C)C)cc2)cc1	–	–	–	·	–
CCOC(=O)C1CCN(C(=O)C(C)Sc2nnc3ccccn23)CC1 (stereo unspecified)	·	·	·	–	·
CCN(CC)c1ccc(/C=C(/C#N)c2nc3ccc(C)cc3[nH]2)c(OC(C)C)c1	9	–	–	–	–
CCOc1ncnc2c1oc1nc(CC(C)C)c3c(c12)CC(C)(C)OC3	–	–	–	–	–
Cc1ccc(NC(=O)C2CC(Cl)=CCC2C(=O)O)c([N+](=O)[O-])c1 (stereo unspecified)	–	–	–	–	–
c1ccc(Oc2nc(N3CCOCC3)nc(N3CCOCC3)n2)cc1	–	–	–	–	–
CCC(C(=O)Nc1cc(F)ccc1F)n1nc(C)c2c(C)n(-c3ccc(C)cc3)nc2c1=O (stereo unspecified)	–	–	–	–	–
O=C1/C(=C\c2cc(Br)cc(Br)c2O)SC(=S)N1Cc1ccccc1	–	–	–	–	–
CC(=O)N(C1=C(N)C(=O)c2ccccc2C1=O)C(C)C	–	–	6.3	–	–
CCCOc1ccc(C(=O)NNC(=S)NC(=O)c2ccccc2)cc1	–	–	17	–	34
Nc1ccc2nc3c(=O)n(CCc4ccccc4)c(=O)[nH]c3nc2c1	8	–	–	–	–
COc1ccc(OC)c(S(=O)(=O)N2CCC(NC(=O)c3ccccc3)CC2)c1	–	-7.3	–	–	–
N#CCCN1CCN(C(=S)c2ccc(-c3cc(Cl)ccc3Cl)o2)CC1	–	-7.8	–	–	–
Cc1cc(C(=O)NC(C)C2CC2)c(Cl)cc1Cl (stereo unspecified)	–	–	–	–	–
CC(=O)c1ccccc1NC(=O)COC(=O)CCC1CCCC1	·	·	·	–	·
CCCOc1cc(N(CC)CC)ccc1/C=C(/C#N)c1nc2ccc(C)cc2[nH]1	–	-11.2	–	–	–
SMILES	KCNQ1 inh	KCNK9 inh	hERG rescue	KCNK3 inh	KCNQ1 pot
O=C(c1ccc(S(=O)(=O)Nc2ccccc2F)cc1)N1CCCC1	·	·	·	–	·
Cn1c(=O)c(=O)n(C)c2cc(S(=O)(=O)N3CCC(Cc4ccccc4)CC3)ccc21	–	–	–	–	–
COc1cc2c(cc1OC)CN(c1nc(-c3cccnc3)nc3ccccc13)CC2	–	-7.5	–	–	–
CC(=O)C[C@@H](O)CC(=O)[C@H]1OC(=O)CCCCCCCCc2ccccc21	·	·	·	–	·
COC(=O)c1ccc(C(=O)OC)c(NC(=O)CCC(=O)O)c1	–	–	–	–	–
CC1=NN(c2ccccc2)C(=O)/C1=C/c1c(O)n(-c2ccc(F)c(Cl)c2)[nH]c1=O	–	–	–	·	12
COc1cccc(-c2nn(-c3ccccc3)cc2CN(C)Cc2c(C)nc3ccccn23)c1	–	–	–	–	–
Cc1ccc(C(=O)OCC(=O)NCc2ccc(Cl)cc2Cl)o1	·	·	·	–	·
COc1ccccc1N(CC(=O)NC1CCCC1)S(=O)(=O)c1cccc(C(F)(F)F)c1	·	·	·	–	·
CCOC(=O)COc1ccccc1/C=N\NC(=O)c1cc2c(ccc3ccccc32)o1	10	-6.8	–	–	–
Cc1ccc(OCCC(=O)OCC(=O)Nc2ccc(C)c(S(=O)(=O)N3CCOCC3)c2)cc1	·	·	·	–	·
CCN(CC)CCNc1ncnc2c1sc1nc(N3CCCC3)c3c(c12)CC(C)(C)OC3	–	–	–	–	8
